Source: PubChem BioAssay
Hits are enriched below; roughly 12% of the tested compounds scored in any of these assays.
WT yeast gro inh: growth inhibition of WT yeast, mitochondrial fusion screen; inhibition, % at 10 µM; mitochondrial fusion phenotypic screen, WT strain; actives 2.1% (n = 190,000); in the data active means inhibition above about 58%; tested in S. cerevisiae
ABCB1 block: inhibitors of human ABCB1 transporter, ABCG2 counter-screen. AID 1326. inhibition, % at 6.6 µM. CCRF-Adr cells, JC-1 efflux, flow cytometry. actives 0.067% (n = 190,000). P08183; in the data active means inhibition above about 40%;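 further: higher value means more JC-1 retained so stronger ABCB1 efflux block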
ABCG2 inh: inhibitors of human ABCG2 transporter, ABCB1 counter-screen. inhibition, % at 6.6 µM. AID 1325. actives 0.1% (n = 190,000). IgMXP3 cells, JC-1 efflux, flow cytometry;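 active means inhibition above 80%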
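Test system: IgMXP3 cells (ABCG2) mixed with DDAO far-red-labelled CCRF-Adr cells (ABCB1). Reagent: JC-1 transporter substrate. Compound dosing: single test compound dose, 6.6 µM final. Times: 10 min compound exposure, 25 °C. Detection: flow cytometry of retained JC-1 fluorescence. Read-out basis: efflux inhibition in percent versus controls. Controls: nicardipine and DMSO wells.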
Lmaj promast: reduces viability of Leishmania major promastigotes; AID 1063; actives 9% (n = 200,000); inhibition, % at 10 µM; resazurin fluorescence viability; in the data active means inhibition above about 50%;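 further: promastigotes grown with compound for 44 hours at 28 °C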
RAM network inh: yeast RAM network inhibition | AID 868 | actives 1.8% (n = 190,000) | inhibition, % at 50 µM | S. cerevisiae dse1pr::URA3 reporter, 5-FOA growth OD615, 2 d; analog-sensitive cbk1-as2 kinase mutant strain;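 active means inhibition above a set limit, 3 SD over mean compound inhibition, cut at about 8.4% in these data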;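 further: inhibition rescues growth on 5-FOA so higher OD means more RAM inhibition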
Large screens that a line does not name were inactive.

O=C(NCCCn1ccnc1)c1cn(-c2ccccc2)nc1-c1ccccc1	none
COc1ccc(C(=O)Nc2cccc(N(C)S(C)(=O)=O)c2)cc1OC	none
CC(/C=N/NC(=O)c1ccco1)=C\c1ccccc1	none
O=C(CN1CCCCCC1)Nc1ccc(S(=O)(=O)N2CCOCC2)cc1	Lmaj promast 55.3
CC1CCCN(c2ccc([N+](=O)[O-])cc2C(=O)c2ccccc2)C1 (stereo not drawn)	RAM network inh 9.6
OC(COCC1COc2ccccc2O1)CN1CCN(c2ccccn2)CC1 (stereo not drawn)	Lmaj promast 70.4
Cc1cccn2c(=O)c(/C=C(\C#N)C(=O)NCc3ccco3)c(N3CCCCC3)nc12	none
CC(C)Oc1cccc(C(=O)C2CCCN(Cc3ccc(Oc4ncccn4)cc3)C2)c1 (stereo not drawn)	Lmaj promast 79.1
Clc1ccc(CNc2nc(CN3CCOCC3)nc3scc(-c4ccccc4)c23)cc1	WT yeast gro inh 79
Cc1ccc(C(C)(C)C)cc1S(=O)(=O)Nc1cccc(S(=O)(=O)NC2=NCCC2)c1	none
Cc1ccc(C)c(NC(=O)c2cc(-c3ccccc3)nn2-c2ccccc2)c1	WT yeast gro inh 74
O=C(CN1C(=O)c2ccccc2S1(=O)=O)c1ccccc1	none
COC(=O)c1cc(=O)n(CCc2ccc(OC)c(OC)c2)c(=Nc2ccc(F)c(Cl)c2)s1	Lmaj promast 98.3
CCOc1cccc2sc(Nc3nc4ccc(NC(C)=O)cc4s3)nc12	Lmaj promast 80.2
COC(=O)CSc1nc(N)c2c3c(sc2n1)CCCC3	Lmaj promast 70.6
O=c1c2cc(N3CCOCC3)ccc2[nH]c(=S)n1Cc1ccccc1Cl	RAM network inh 8.5
CC(=O)c1cccc(NC(=O)C2C3C=CC(C3=C(c3ccccc3)c3ccccc3)C2C(=O)O)c1 (stereo not drawn)	none
CCCS(=O)(=O)N1CCN(Cc2ccccc2OCC)CC1	none
COc1cccc(-c2nnc3n2N=C(C(C)(C)C)CS3)c1	none
C/C(=N/NC(=O)Cc1ccccc1)c1ccc(C)s1	none
COc1cc(CNC(C)c2ccccc2)c(Br)cc1OCC(N)=O (stereo not drawn)	none
CCOc1ccc(C(C)=O)cc1COc1ccc(-n2cnnn2)cc1	RAM network inh 8.7
Cc1ccc(-n2c(SCC(=O)NCCN3C(=O)CSC3=O)nnc2-c2ccccc2)cc1	Lmaj promast 62
O=C(COC(=O)/C=C/c1ccc(Cl)cc1Cl)NCCC1=CCCCC1	none
CN(Cc1ccccc1)C(=O)C1CCCN(Cc2cccc(Cl)c2)C1 (stereo not drawn)	none
CCCCN1C=CC(=C2C(=O)c3ccccc3C2=O)C=C1	Lmaj promast 53
Cc1ccc(SCc2ccc(C(=O)N3CCCC3)cc2)cc1	none
O=[N+]([O-])c1ccc(OCCn2cnc3ccccc32)cc1	none
CCCOc1cc(C)c(S(=O)(=O)NC2CC(C)(C)NC(C)(C)C2)cc1C	Lmaj promast 97.2
CN1CCN(C(=S)c2ccc(-c3cccc(Cl)c3Cl)o2)CC1	Lmaj promast 95.1
COc1ccc(-n2c(C)cc(-c3cn4cccc(C)c4n3)c2C)cc1	Lmaj promast 63.0
Cc1ccccc1NC(=O)CNC(=O)c1ccc(C(F)(F)F)cc1	Lmaj promast 62
Cc1sc(NC(=O)c2ccco2)c(C(c2ccc(F)cc2)N2CCN(C)CC2)c1C (stereo not drawn)	WT yeast gro inh 95.0, Lmaj promast 51.4
N#C/C(=C/c1ccc(N2CCCCC2)o1)c1cccc(F)c1	none
COC(=O)c1cc2c(ccn2-c2ccc(F)cc2)n1Cc1ccc(OC(C)=O)cc1	Lmaj promast 93.0 (no result: ABCB1 block)
CCOC(=O)Cc1c(C)nc2c(-c3ccc(Cl)cc3)c[nH]n2c1=O	none
CCN1CCn2c3c(c4cc(Cl)ccc42)CCCC31 (stereo not drawn)	Lmaj promast 54.4
CCC(c1nnnn1C1CCCC1)N(Cc1cccs1)Cc1cc2cc(C)ccc2[nH]c1=O (stereo not drawn)	Lmaj promast 63
COc1cc(C(=O)CCN2CCC(c3ccccc3)C2)cc(OC)c1OC (stereo not drawn)	Lmaj promast 81
CCC(c1nnnn1C(C)(C)C)N(Cc1cccs1)Cc1cc2cc(C)c(C)cc2n2nnnc12 (stereo not drawn)	Lmaj promast 78 (no result: WT yeast gro inh, ABCB1 block, ABCG2 inh, RAM network inh)
